# ChEMBL document CHEMBL1122940, “Cyclic guanidines. 17. Novel (N-substituted amino)imidazo[2,1-b]quinazolin-2 ones: water-soluble platelet aggregation inhibitors” (J Med Chem, 1985)
# Tests used:
# Rattus norvegicus [1] = assay: Ex vivo in vitro inhibition of blood platelet aggregation (ADP) in rats at oral dose 10 mg/kg 1 hour before the tes; assay type: functional
# Rattus norvegicus [2] = assay: Ex vivo inhibition of blood platelet aggregation (collagen) in rats at oral dose 10 mg/kg 1 hour before the test; assay type: functional
# Rattus norvegicus [3] = species: Rattus norvegicus; assay: In vitro inhibition of blood platelet aggregation (collagen) in rats; assay type: functional
# Rattus norvegicus [4] = species: Rattus norvegicus; assay: In vitro inhibition of blood platelet aggregation (ADP) in rats; assay type: functional
# Rattus norvegicus [5] = assay: Ex vivo in vitro inhibition of blood platelet aggregation (ADP) in rats at oral dose 10 mg/kg 1 hour before the test; assay type: functional
# Rattus norvegicus [6] = assay: Inhibition of blood platelet aggregation in rats (collagen) after intravenous infusion at dose 1 mg/kg after 15 min; assay type: functional
# Method in brief: (§1)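 Compounds were dissolved in physiological saline and infused continuously through the femoral vein into fed rats under pentobarbital anesthesia, at 1 mg/kg over 15 min or 10 mg/kg over 10 min. Citrated cardiac blood was drawn 15 or 10 min later, and aggregation was measured as in the in vitro test. Collagen was read as ΔA/min and ADP as ΔA. Values are mean ± SD of five animals, as percent inhibition versus control.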
# Rattus norvegicus [7] = assay: Duration of inhibition of blood platelet aggregation in rats (ADP) 3 hours after oral administration at dose 10 mg/kg; assay type: functional
# Method in brief: (§2)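 Rats got a single oral dose of 10 mg/kg, and controls got vehicle alone. Blood was collected 3 h later and aggregation was run ex vivo. Collagen-induced aggregation was read as ΔA/min and ADP-induced aggregation as ΔA. Values are mean ± SD of five animals, with percent inhibition versus vehicle control.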
# Rattus norvegicus [8] = assay: Inhibition of blood platelet aggregation in rats (ADP) after intravenous infusion at dose 1 mg/kg after 15 min; assay type: functional; method in brief: as §1
# Rattus norvegicus [9] = assay: Duration of inhibition of blood platelet aggregation in rats (collagen) 3 hr after oral administration at dose 10 mg/kg; assay type: functional; method in brief: as §2
# Rattus norvegicus [10] = assay: Change in heart rate 5 hours after oral administration at dose 50 mg/kg; assay type: functional
# Rattus norvegicus [11] = assay: Change in heart rate 1 hour after oral administration at dose 50 mg/kg; assay type: functional
# Rattus norvegicus [12] = assay: Decrease in systolic BP 2 hours after oral administration at dose 50 mg/kg; assay type: functional
# Rattus norvegicus [13] = assay: Change in heart rate 3 hours after oral administration at dose 50 mg/kg; assay type: functional
# Rattus norvegicus [14] = assay: Decrease in systolic BP 7 hours after oral administration at dose 50 mg/kg; assay type: functional
# Rattus norvegicus [15] = assay: Inhibition of blood platelet aggregation in rats (collagen) after intravenous infusion at dose 10 mg/kg after 10 min; assay type: functional; method in brief: as §1
# Rattus norvegicus [16] = assay: Decrease in systolic BP 3 hours after oral administration at dose 50 mg/kg; assay type: functional
# Rattus norvegicus [17] = assay: Decrease in systolic BP 1 hour after oral administration at dose 50 mg/kg; assay type: functional
# Rattus norvegicus [18] = assay: Decrease in systolic BP 5 hours after oral administration at dose 50 mg/kg; assay type: functional
# Rattus norvegicus [19] = assay: Change in heart rate 2 hours after oral administration at dose 50 mg/kg; assay type: functional
# Rattus norvegicus [20] = assay: Inhibition of blood platelet aggregation in rats (ADP) after intravenous infusion at dose 10 mg/kg after 10 min; assay type: functional; method in brief: as §1
# Rattus norvegicus [21] = assay: Change in heart rate 7 hours after oral administration at dose 50 mg/kg; assay type: functional
# Rattus norvegicus [22] = assay: Duration of inhibition of blood platelet aggregation in rats (collagen) 3 hours after oral administration at dose 10 mg/kg; assay type: functional; method in brief: as §2
# Rattus norvegicus [23] = assay: Ex vivo in vitro inhibition of blood platelet aggregation (ADP) in rats at oral dose 10 mg/kg 1 hour before the test; Platelet aggregation could not be measured optically because this compound causes hemolysis; assay type: functional, organism-based; design: dose 10 mg/kg
# Rattus norvegicus [24] = assay: Ex vivo inhibition of blood platelet aggregation (collagen) in rats at oral dose 10 mg/kg 1 hour before the test; Platelet aggregation could not be measured optically because this compound causes hemolysis; assay type: functional, organism-based; design: dose 10 mg/kg
SMILES,platelet aggregation rate (Rattus norvegicus [2]),EC50 (Rattus norvegicus [3]) [µM],EC50 (Rattus norvegicus [4]) [µM],platelet aggregation (Rattus norvegicus [5]),also measured
O=C1CN2Cc3c(ccc(Cl)c3Cl)N=C2N1 [ANAGRELIDE],0.067 ΔA/min,,,,platelet aggregation (Rattus norvegicus [1]): 0.248 ΔA
CCN(CC)c1ccc2c(c1Cl)CN1CC(=O)NC1=N2,0.041 ΔA/min,1.3,5.6,0.201 ΔA,
O=C1CN2Cc3c(ccc(N4CCCCC4)c3Cl)NC2=N1,,1.2,7.9,,
CN(C)c1ccc2c(c1)CN1CC(=O)NC1=N2,0.071 ΔA/min,1.4,5.4,0.193 ΔA,platelet aggregation rate (Rattus norvegicus [6]): 0.058 ΔA/min; platelet aggregation (Rattus norvegicus [7]): 0.16 ΔA; platelet aggregation (Rattus norvegicus [8]): 0.142 ΔA; platelet aggregation rate (Rattus norvegicus [9]): 0.154 ΔA/min
O=C1CN2Cc3c(ccc(N4CCCC4)c3Cl)NC2=N1,,2.7,3,,
CN(C)c1ccc2c(c1Cl)CN1CC(=O)NC1=N2,0.019 ΔA/min,1.2,7,0.098 ΔA,Change in heart rate (Rattus norvegicus [10]): 41%; Change in heart rate (Rattus norvegicus [11]): 46%; Change in BP (Rattus norvegicus [12]): 43 mmHg; Change in heart rate (Rattus norvegicus [13]): 43%; Change in BP (Rattus norvegicus [14]): 34 mmHg; platelet aggregation rate (Rattus norvegicus [15]): 0 ΔA/min; Change in BP (Rattus norvegicus [16]): 35 mmHg; Change in BP (Rattus norvegicus [17]): 45 mmHg; Change in BP (Rattus norvegicus [18]): 36 mmHg; Change in heart rate (Rattus norvegicus [19]): 46%; platelet aggregation (Rattus norvegicus [20]): 0.208 ΔA; Change in heart rate (Rattus norvegicus [21]): 38%
CC1CCCCN1c1ccc2c(c1)CN1CC(=O)NC1=N2 (stereo not drawn),0.145 ΔA/min,1.7,2,,platelet aggregation (Rattus norvegicus [1]): 0.19 ΔA
CN(C)c1cccc2c1CN1CC(=O)NC1=N2,,1.5,2.7,,
O=C1CN2Cc3ccc(N4CCCCC4)cc3N=C2N1,,8,46,,
O=C1CN2Cc3cc(N4CCOCC4)ccc3N=C2N1,0.154 ΔA/min,2,5,0.201 ΔA,platelet aggregation rate (Rattus norvegicus [15]): 0.09 ΔA/min; platelet aggregation (Rattus norvegicus [20]): 0.202 ΔA
CC1CCN(c2ccc3c(c2Cl)CN2CC(=O)NC2=N3)CC1,,2.3,4,,
O=C1CN2Cc3cc(N4CCCCC4)c(Cl)cc3N=C2N1,0.039 ΔA/min,0.46,0.4,0.137 ΔA,platelet aggregation (Rattus norvegicus [7]): 0.189 ΔA; platelet aggregation rate (Rattus norvegicus [9]): 0.18 ΔA/min
O=C1CN2Cc3cc(N4CCCC4)ccc3N=C2N1,,1.9,2.6,,
CN1CCN(c2ccc3c(c2Cl)CN2CC(=O)NC2=N3)CC1,0.149 ΔA/min,3,8,0.189 ΔA,
Nc1ccc2c(c1)CN1CC(=O)NC1=N2,,16,170,,
O=C1CN2Cc3c(cccc3N3CCCCC3)NC2=N1,,20,22.5,,
CN(C)c1cc2c(cc1Cl)NC1=NC(=O)CN1C2,0.082 ΔA/min,0.44,1.1,0.15 ΔA,platelet aggregation rate (Rattus norvegicus [22]): 0.136 ΔA/min; Change in heart rate (Rattus norvegicus [10]): 46%; Change in heart rate (Rattus norvegicus [11]): 42%; platelet aggregation (Rattus norvegicus [7]): 0.171 ΔA; Change in BP (Rattus norvegicus [12]): 27 mmHg; Change in heart rate (Rattus norvegicus [13]): 47%; Change in BP (Rattus norvegicus [14]): 23 mmHg; Change in BP (Rattus norvegicus [16]): 26 mmHg; Change in BP (Rattus norvegicus [17]): 30 mmHg; Change in BP (Rattus norvegicus [18]): 28 mmHg; Change in heart rate (Rattus norvegicus [19]): 50%; Change in heart rate (Rattus norvegicus [21]): 41%
CN(C)c1cc(Cl)c2c(c1)NC1=NC(=O)CN1C2,,,290,,
Cc1cc2c(cc1N1CCCCC1)NC1=NC(=O)CN1C2,,,220,,
CC1CCN(c2ccc3c(c2)CN2CC(=O)NC2=N3)CC1,0.122 ΔA/min,18,2.8,0.188 ΔA,
O=C1CN2Cc3ccc(N4CCOCC4)cc3N=C2N1,,,96,,
O=C1CN2Cc3cc(N4CCOCC4)c(Cl)cc3N=C2N1,0.055 ΔA/min,0.1,0.36,0.122 ΔA,
Cc1cc2c(cc1N1CCCCC1)CN1CC(=O)NC1=N2,,0.58,5.4,,Inhibition (Rattus norvegicus [23]): Platelet aggregation could not be measured optically because this compound causes hemolysis; Inhibition (Rattus norvegicus [24]): Platelet aggregation could not be measured optically because this compound causes hemolysis
CC1CCCCN1c1ccc2c(c1Cl)CN1CC(=O)NC1=N2 (stereo not drawn),,1.4,4,,
O=C1CN2Cc3cc(N4CCCCC4)ccc3N=C2N1,0.068 ΔA/min,0.33,3.8,0.121 ΔA,platelet aggregation rate (Rattus norvegicus [6]): 0 ΔA/min; Change in heart rate (Rattus norvegicus [10]): 25%; Change in heart rate (Rattus norvegicus [11]): 27%; platelet aggregation (Rattus norvegicus [7]): 0.158 ΔA; Change in BP (Rattus norvegicus [12]): 12 mmHg; Change in heart rate (Rattus norvegicus [13]): 27%; Change in BP (Rattus norvegicus [14]): 9 mmHg; platelet aggregation (Rattus norvegicus [8]): 0.116 ΔA; Change in BP (Rattus norvegicus [16]): 12 mmHg; Change in BP (Rattus norvegicus [17]): 18 mmHg; Change in BP (Rattus norvegicus [18]): 12 mmHg; Change in heart rate (Rattus norvegicus [19]): 32%; platelet aggregation rate (Rattus norvegicus [9]): 0.118 ΔA/min; Change in heart rate (Rattus norvegicus [21]): 17%
CNc1ccc2c(c1)CN1CC(=O)NC1=N2,,,24,,
O=C1CN2Cc3c(Cl)cc(N4CCCCC4)cc3N=C2N1,,,350,,
O=C1CN2Cc3c(sc4c3CCCC4)N=C2N1,0.073 ΔA/min,0.1,,0.112 ΔA,
CN(Cc1ccccc1)c1ccc2c(c1)CN1CC(=O)NC1=N2,,,26,,
